Results: ChEMBL document CHEMBL4371051, “Synthesis and SAR of novel capsazepine analogs with significant anti-cancer effects in multiple cancer types” (Bioorg Med Chem, 2019)
The source made the active and inactive calls. The rule behind the calls is not given here.

Columns and labels:
[1] = system: HeLa; assay: Antiproliferative activity against human HeLa cells after 24 hrs by cell titer 96 aqueous non-radioactive cell proliferation assay; assay type: functional, cell-based
In short: (§1)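 Cells kept in high-glucose DMEM with 10% FBS and 1% penicillin/streptomycin at 37°C, 5% CO2. They were exposed for 24 h to compound in serum-free DMEM, with final EtOH ≤0.1% (ethanol stocks made fresh). Viability was read by MTS absorbance against vehicle-treated controls; n=4 per group.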

[2] = system: HeLa; assay: Antitumor activity against human HeLa cells xenografted in athymic nude mouse assessed as tumor volume at 40 ug, administered intra-tumorally every day for 14 days (reference value: 562 mm3); assay type: functional
[3] = Toxicity in athymic nude mouse xenografted with human HeLa cells assessed as effect on adjacent non-malignant tissues at 40 ug, administered intra-tumorally every day for 14 days; conditions: in vivo, other, 336 h
[4] = Toxicity in athymic nude mouse xenografted with human HeLa cells assessed as effect on neurological function at 40 ug, administered intra-tumorally every day for 14 days; conditions: in vivo, other, 336 h
[5] = Toxicity in athymic nude mouse xenografted with human HeLa cells assessed as effect on respiration at 40 ug, administered intra-tumorally every day for 14 days; conditions: in vivo, other, 336 h
[6] = Toxicity in athymic nude mouse xenografted with human HeLa cells assessed as decrease in body weight at 40 ug, administered intra-tumorally every day for 14 days; conditions: in vivo, other, 336 h
[7] = Toxicity in athymic nude mouse xenografted with human HeLa cells assessed as effect on mobility at 40 ug, administered intra-tumorally every day for 14 days; conditions: in vivo, other, 336 h
[8] = Toxicity in athymic nude mouse xenografted with human HeLa cells assessed as effect on motor functions at 40 ug, administered intra-tumorally every day for 14 days; conditions: in vivo, other, 336 h
[9] = system: HSC-3; assay: Antiproliferative activity against human HSC3 cells after 24 hrs by cell titer 96 aqueous non-radioactive cell proliferation assay; assay type: functional, cell-based; conditions: HSC-3, 24 h; in short: as §1
[10] = system: NCI-H460; assay: Antiproliferative activity against human NCI-H460 cells after 24 hrs by cell titer 96 aqueous non-radioactive cell proliferation assay; assay type: functional, cell-based; conditions: NCI-H460, 24 h; in short: as §1
[11] = system: MDA-MB-231; assay: Antiproliferative activity against human MDA231 cells after 24 hrs by cell titer 96 aqueous non-radioactive cell proliferation assay; assay type: functional, cell-based; conditions: MDA-MB-231, 24 h; in short: as §1
[12] = system: PC-3; assay: Antiproliferative activity against human PC3 cells after 24 hrs by cell titer 96 aqueous non-radioactive cell proliferation assay; assay type: functional, cell-based; conditions: PC-3, 24 h; in short: as §1
[13] = target: Transient receptor potential cation channel subfamily V member 1 (Homo sapiens) (UniProt Q8NER1); assay: Agonist activity at TRPV1 (unknown origin) expressed in CHO cells assessed as increase in calcium influx by Calcium 6 dye-based FLIPR assay; assay type: cell-based
Transient receptor potential cation channel subfamily V member 1 (Homo sapiens), sequence (Q8NER1 whole entry): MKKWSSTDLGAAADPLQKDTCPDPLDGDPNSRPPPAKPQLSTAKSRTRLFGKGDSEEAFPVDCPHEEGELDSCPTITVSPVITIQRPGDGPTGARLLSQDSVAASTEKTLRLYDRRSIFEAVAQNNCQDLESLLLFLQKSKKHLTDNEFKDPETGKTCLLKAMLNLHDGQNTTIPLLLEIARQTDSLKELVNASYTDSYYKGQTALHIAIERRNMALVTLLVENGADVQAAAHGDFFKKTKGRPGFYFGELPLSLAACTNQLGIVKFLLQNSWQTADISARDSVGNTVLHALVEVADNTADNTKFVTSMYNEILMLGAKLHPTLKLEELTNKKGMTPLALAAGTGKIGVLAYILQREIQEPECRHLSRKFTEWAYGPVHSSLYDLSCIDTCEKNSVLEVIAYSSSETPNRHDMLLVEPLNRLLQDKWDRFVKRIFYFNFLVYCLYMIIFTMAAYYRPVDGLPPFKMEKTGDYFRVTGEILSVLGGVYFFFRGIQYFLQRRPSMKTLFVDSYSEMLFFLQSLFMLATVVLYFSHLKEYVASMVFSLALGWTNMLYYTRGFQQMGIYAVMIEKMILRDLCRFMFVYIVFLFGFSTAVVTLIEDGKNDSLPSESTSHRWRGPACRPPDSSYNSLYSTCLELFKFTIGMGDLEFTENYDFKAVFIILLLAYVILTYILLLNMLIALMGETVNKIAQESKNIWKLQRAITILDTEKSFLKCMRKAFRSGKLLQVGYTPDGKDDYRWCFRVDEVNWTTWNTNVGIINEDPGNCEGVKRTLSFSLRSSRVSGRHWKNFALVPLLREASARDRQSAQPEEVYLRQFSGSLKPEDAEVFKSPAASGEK
In short: (§2)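 CHO cells stably overexpressing TRPV1, grown at 37°C in 5% CO2. 9x10³ cells per well, loaded with Calcium 6 dye for 2 h. Dose-response curves were run, then compounds at 1 μM were compared with 100 nM capsaicin as the positive control and 1 μM CPZ as the negative control. Calcium influx was read as the change in fluorescence at 535 nm; n=3 per group.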

[14] = target: Transient receptor potential cation channel subfamily V member 1 (Homo sapiens) (UniProt Q8NER1); assay: Antagonist activity at TRPV1 (unknown origin) expressed in CHO cells assessed as inhibition of capsaicin-induced increase in calcium influx at 1 uM pretreated before 100 nM capsaicin addition by Calcium 6 dye-based FLIPR assay; assay type: cell-based
In short: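 CHO-TRPV1 cells, 9x10³ per well, loaded with Calcium 6 dye for 2 h. Cells were pretreated with 1 μM compound, then challenged with 100 nM capsaicin. TRPV1 inhibition was judged from the change in fluorescence at 535 nm.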

[15] = target: Transient receptor potential cation channel subfamily V member 1 (Homo sapiens) (UniProt Q8NER1); assay: Agonist activity at TRPV1 (unknown origin) expressed in CHO cells assessed as increase in calcium influx at 1 uM by Calcium 6 dye-based FLIPR assay; assay type: cell-based; in short: as §2
[16] = system: HeLa; assay: Potency index, ratio of capsazepine IC50 to compound IC50 for antiproliferative activity against human HeLa cells; assay type: functional

Structure (SMILES)	IC50 [1]	further results
O=C(NCCc1ccc(Cl)cc1)N1CCc2cc(O)c(O)cc2C1	15 µM	–
Oc1cc2c(cc1O)C(c1ccccc1)N(C(=S)NCCc1ccc(F)cc1)CC2 (configuration not stated)	17 µM	–
Oc1cc2c(cc1O)CN(C(=S)NCCc1ccc(Cl)cc1)CC2	< 10 µM	Activity [2]: 351 mm3; Activity [3]: Non-Toxic; Activity [4]: Non-Toxic; Activity [5]: Non-Toxic; Activity [6]: Non-Toxic; Activity [7]: Non-Toxic; Activity [8]: Non-Toxic; IC50 [9]: 20 µM; IC50 [10]: 23 µM; IC50 [11]: 5 µM; IC50 [12]: 13 µM; Activity [13]: Dose-dependent effect
CC(C)C1c2cc(O)c(O)cc2CCN1C(=S)NCc1ccccc1 (configuration not stated)	35 µM	–
CC(C)C1c2cc(O)c(O)cc2CCN1C(=S)NCCc1ccc(Cl)cc1 (configuration not stated)	55 µM	–
COc1ccc2c(c1)CCCN(C(=S)NCCc1ccc(Cl)cc1)C2	> 100 µM	–
Oc1cc2c(cc1O)CN(C(=S)NCCc1ccccc1)CC2	25 µM	–
CC(C)C1c2cc(O)c(O)cc2CCN1C(=S)NCCc1ccc(Cl)cc1Cl (configuration not stated)	46 µM	–
COc1ccc2c(c1)CN(C(=S)NCCc1ccc(Cl)cc1)CCC2	> 100 µM	–
Oc1cc2c(cc1O)C(c1ccccc1)N(C(=S)NCCc1ccc(Cl)cc1Cl)CC2 (configuration not stated)	20 µM	–
COc1cc2c(cc1OC)CN(C(=S)NCCc1ccc(Cl)cc1)CC2	> 100 µM	–
CC(C)C1c2cc(O)c(O)cc2CCN1C(=S)NCCc1ccccc1 (configuration not stated)	67 µM	–
Oc1cc2c(cc1O)CN(C(=S)NCCc1ccc(Cl)cc1Cl)CC2	30 µM	–
Oc1cc2c(cc1O)CN(C(=S)NCCc1ccc(Cl)cc1)CCC2 [CAPSAZEPINE]	30 µM	–
COc1cc2c(cc1OC)CN(C(=O)NCCc1ccc(Cl)cc1)CC2	> 100 µM	–
CN(CCc1ccc(O)c(O)c1)C(=O)NCCc1ccc(Cl)cc1	> 30 µM	–

Structure (SMILES)	IC50 [1]	further results
COc1ccc(CCNC(=S)N2CCc3cc(O)c(O)cc3C2)cc1	> 100 µM	–
Oc1cc2c(cc1O)C(c1ccccc1)N(C(=S)NCCc1ccccc1)CC2 (configuration not stated)	25 µM	–
Oc1ccc2c(c1)CN(C(=S)NCCc1ccc(Cl)cc1)CCC2	50 µM	–
COc1ccc(CN(C)C(=O)NCCc2ccc(Cl)cc2)cc1OC	> 30 µM	–
Oc1cc2c(cc1O)CN(C(=S)NCCc1ccc(Cl)cc1)C2	85 µM	–
CN(CCc1ccc(O)c(O)c1)C(=S)NCCc1ccc(Cl)cc1	30 µM	–
Oc1cc2c(cc1O)CN(C(=S)NCCc1ccc(F)cc1)CC2	25 µM	–
Oc1cc2c(cc1O)CN(C(=S)NCc1ccccc1)CC2	> 100 µM	–
Oc1cc2c(cc1O)C(c1ccccc1)N(C(=S)NCCc1ccc(Cl)cc1)CC2 (configuration not stated)	< 5 µM	–
COc1ccc(CCNC(=S)N2CCc3cc(O)c(O)cc3C2c2ccccc2)cc1 (configuration not stated)	24 µM	–
CC(C)C1c2cc(O)c(O)cc2CCN1C(=S)NCCc1ccc(F)cc1 (configuration not stated)	28 µM	–
Oc1ccc2c(c1)CCCN(C(=S)NCCc1ccc(Cl)cc1)C2	65 µM	–
CN(Cc1ccc(O)c(O)c1)C(=S)NCCc1ccc(Cl)cc1	> 100 µM	–
Oc1cc2c(cc1O)C(c1ccccc1)N(C(=S)NCc1ccccc1)CC2 (configuration not stated)	< 5 µM	Activity [2]: 283 mm3; Activity [3]: Non-Toxic; Activity [4]: Non-Toxic; Activity [5]: Non-Toxic; Activity [6]: Non-Toxic; Activity [7]: Non-Toxic; Activity [8]: Non-Toxic; IC50 [9]: 2 µM; IC50 [10]: 42 µM; IC50 [11]: 32 µM; IC50 [12]: 2.5 µM; inhibition [14]: inactive; Activity [15]: inactive; Ratio IC50 [16]: 6
CN(Cc1ccc(O)c(O)c1)C(=O)NCCc1ccc(Cl)cc1	30 µM	–
